Measured values reported in ChEMBL document CHEMBL4414622, “Synthesis, Purification, and Selective β2-AR Agonist and Bronchodilatory Effects of Catecholic Tetrahydroisoquinolines from Portulaca oleracea” (J Nat Prod, 2019).
The source made the active and inactive calls. No cut-off for these calls is given here.

Assays:
[1] = target: T1, Alpha-1B adrenergic receptor (Homo sapiens) (UniProt P35368); experiment: Agonist activity at human alpha1 beta adrenergic receptor expressed in CHOK1 cells co-expressing Galpha15 assessed as increase in calcium influx by measuring fluorescence intensity at 100 uM by FLIPR assay relative to epinephrine; format: functional, cell-based
T1 sequence (whole entry): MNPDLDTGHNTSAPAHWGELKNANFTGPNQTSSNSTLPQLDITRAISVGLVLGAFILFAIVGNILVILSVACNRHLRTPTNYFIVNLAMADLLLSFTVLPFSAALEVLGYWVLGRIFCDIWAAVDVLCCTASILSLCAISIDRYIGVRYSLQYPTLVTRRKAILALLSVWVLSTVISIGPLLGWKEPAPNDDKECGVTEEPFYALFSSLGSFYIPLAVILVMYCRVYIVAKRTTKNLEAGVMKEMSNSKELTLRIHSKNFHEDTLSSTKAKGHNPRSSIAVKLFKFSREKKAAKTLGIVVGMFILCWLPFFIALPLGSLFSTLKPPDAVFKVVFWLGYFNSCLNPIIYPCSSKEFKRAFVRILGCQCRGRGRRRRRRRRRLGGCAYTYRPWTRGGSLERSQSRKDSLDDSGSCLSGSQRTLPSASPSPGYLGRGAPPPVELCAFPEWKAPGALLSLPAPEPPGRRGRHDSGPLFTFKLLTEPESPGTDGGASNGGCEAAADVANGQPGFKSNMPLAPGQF
In short: (§1)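 Stably transfected CHO-K1/Gα15 lines (ADRB1, ADRB2 or ADRA1B) grown in Ham's F12 with 10% FBS, Zeocin and Hygromycin B at 37 °C. Seeded 1.5 × 10⁴ cells/well, 18 h, then Calcium 4 dye 1 h at 37 °C and 15 min room temperature. Compound (100 μM) added at 21 s of a 120 s FLIPR Tetra read. Stocks were 100 mM in DMSO, diluted in HBSS/20 mM HEPES pH 7.4. n = 4.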

[2] = target: Beta-1 adrenergic receptor (Homo sapiens) (UniProt P08588); experiment: Agonist activity at human beta1 adrenergic receptor expressed in CHOK1 cells co-expressing Galpha15 assessed as increase in calcium influx by measuring fluorescence intensity at 100 uM by FLIPR assay relative to epinephrine; format: functional, cell-based; in short: as §1
Sequence of Beta-1 adrenergic receptor (Homo sapiens) (P08588 whole entry, looked up): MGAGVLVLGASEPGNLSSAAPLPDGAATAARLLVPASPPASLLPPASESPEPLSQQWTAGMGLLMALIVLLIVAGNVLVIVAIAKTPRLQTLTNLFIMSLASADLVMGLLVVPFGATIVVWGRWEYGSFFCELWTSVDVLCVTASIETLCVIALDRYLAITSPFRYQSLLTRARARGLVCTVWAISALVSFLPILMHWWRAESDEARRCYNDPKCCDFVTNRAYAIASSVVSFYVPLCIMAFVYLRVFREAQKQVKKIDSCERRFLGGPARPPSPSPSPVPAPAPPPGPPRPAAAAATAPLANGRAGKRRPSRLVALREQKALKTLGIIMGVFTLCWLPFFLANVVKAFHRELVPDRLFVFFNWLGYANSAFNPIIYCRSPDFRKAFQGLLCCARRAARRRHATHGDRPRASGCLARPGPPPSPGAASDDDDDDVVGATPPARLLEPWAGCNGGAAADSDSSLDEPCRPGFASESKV

[3] = target: Beta-2 adrenergic receptor (Homo sapiens) (UniProt P07550); experiment: Agonist activity at human beta2 adrenergic receptor expressed in CHOK1 cells co-expressing Galpha15 assessed as increase in calcium influx by measuring fluorescence intensity at 100 uM by FLIPR assay relative to isoproterenol; format: functional, cell-based; in short: as §1
Sequence of Beta-2 adrenergic receptor (Homo sapiens) (P07550 whole entry, looked up): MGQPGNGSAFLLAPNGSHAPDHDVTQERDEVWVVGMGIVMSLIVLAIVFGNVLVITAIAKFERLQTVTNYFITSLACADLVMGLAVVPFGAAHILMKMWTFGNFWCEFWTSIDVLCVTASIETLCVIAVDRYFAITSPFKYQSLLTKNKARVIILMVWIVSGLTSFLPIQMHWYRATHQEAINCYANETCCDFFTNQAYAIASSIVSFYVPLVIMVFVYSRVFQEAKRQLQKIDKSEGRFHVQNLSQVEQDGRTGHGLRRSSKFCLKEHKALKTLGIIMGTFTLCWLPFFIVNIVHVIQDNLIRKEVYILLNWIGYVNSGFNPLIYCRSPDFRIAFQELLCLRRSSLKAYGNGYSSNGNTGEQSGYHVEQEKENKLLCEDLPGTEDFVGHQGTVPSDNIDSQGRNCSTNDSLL

[4] = target: Beta-2 adrenergic receptor (Cavia porcellus, UniProt Q8K4Z4); experiment: Agonist activity at beta2 adrenergic receptor in guinea pig tracheal smooth muscle assessed as inhibition of histamine-induced tracheal smooth muscle contraction by measuring spasmolysis in absence of beta adrenergic receptor antagonist propranolol
Sequence of Beta-2 adrenergic receptor (Q8K4Z4 whole entry): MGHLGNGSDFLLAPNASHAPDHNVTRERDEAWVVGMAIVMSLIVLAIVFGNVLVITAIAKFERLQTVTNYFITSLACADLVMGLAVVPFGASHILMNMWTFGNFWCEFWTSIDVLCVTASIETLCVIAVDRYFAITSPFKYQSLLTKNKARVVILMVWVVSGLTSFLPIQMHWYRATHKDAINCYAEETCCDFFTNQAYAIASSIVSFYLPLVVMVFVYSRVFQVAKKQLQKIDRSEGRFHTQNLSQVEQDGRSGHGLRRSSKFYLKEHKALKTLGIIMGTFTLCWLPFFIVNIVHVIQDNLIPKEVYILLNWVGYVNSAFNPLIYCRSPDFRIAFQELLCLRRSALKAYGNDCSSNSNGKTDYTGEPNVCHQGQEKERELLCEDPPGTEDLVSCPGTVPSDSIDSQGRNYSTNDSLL

[5] = target: Beta-2 adrenergic receptor (Cavia porcellus) (UniProt Q8K4Z4); experiment: Agonist activity at beta2 adrenergic receptor in guinea pig tracheal smooth muscle assessed as inhibition of histamine-induced tracheal smooth muscle contraction by measuring spasmolysis preincubated for 15 mins in presence of beta adrenergic receptor antagonist propranolol followed by histamine addition
Sequence of Beta-2 adrenergic receptor (Cavia porcellus) (Q8K4Z4 whole entry, looked up): as the sequence (Q8K4Z4 whole entry) above

| Structure (SMILES) | Activity [1] | Activity [2] | Activity [3] | EC50 [4] | inhibition [5] |
| --- | --- | --- | --- | --- | --- |
| Oc1cc2c(cc1O)C(c1ccccc1)NCC2 (stereo unspecified) | 51.5% | inactive | inactive |  |  |
| Oc1cc2c(cc1O)CCN=C2 | 24.2% | -6.22% |  |  |  |
| CC1=NCCc2cc(O)c(O)cc21 | 15.9% | -6.31% |  |  |  |
| Oc1cc2c(cc1O)[C@@H](Cc1ccccc1)NCC2 | 6.1% | 80.3% |  |  |  |
| CC(C)NCC(O)c1ccc(O)c(O)c1 (stereo unspecified) [ISOPROTERENOL] |  |  |  | 0.0079 µM |  |
| COc1cc(C2NCCc3cc(O)c(O)cc32)ccc1O (stereo unspecified) | 11.8% | inactive | inactive |  |  |
| Oc1cc2c(cc1O)C(c1ccco1)NCC2 (stereo unspecified) | 15.6% | -35.3% | -9.23% |  |  |
| Oc1cc2c(cc1O)C(Cc1ccccc1)NCC2 (stereo unspecified) | 39.4% | 99.9% | 44.7% | 0.8 µM | Dose-dependent effect |
| Oc1cc2c(cc1O)C(c1ccco1)=NCC2 | 13.4% | 73.5% |  |  |  |
| CC(C)CC1NCCc2cc(O)c(O)cc21 (stereo unspecified) | 7.7% | inactive | 64.5% | 2.8 µM | Dose-dependent effect |
| Oc1cc2c(cc1O)C(c1cccc3ccccc13)NCC2 (stereo unspecified) | 43.8% | inactive | inactive |  |  |
| Oc1ccc(C2NCCc3cc(O)c(O)cc32)cc1 (stereo unspecified) | 31.9% | inactive | inactive |  |  |
| Oc1ccc(C2NCCc3cc(O)c(O)cc32)cc1O (stereo unspecified) | 16.6% | inactive | inactive |  |  |
| COc1cc(C2NCCc3cc(O)c(O)cc32)cc(OC)c1OC (stereo unspecified) | 20.5% | inactive | inactive |  |  |
| Oc1cccc(C2NCCc3cc(O)c(O)cc32)c1 (stereo unspecified) | 14.5% | inactive | inactive |  |  |
| OCc1ccc(C2NCCc3cc(O)c(O)cc32)o1 (stereo unspecified) | 22.3% | -20.3% | -11.1% |  |  |
| COc1ccccc1C1NCCc2cc(O)c(O)cc21 (stereo unspecified) | 36.3% | inactive | inactive |  |  |
| COc1ccc(C2NCCc3cc(O)c(O)cc32)cc1 (stereo unspecified) | 18.5% | inactive | inactive |  |  |
| CC(C)C[C@H]1NCCc2cc(O)c(O)cc21 | 20.5% | inactive |  |  |  |
| CC1NCCc2cc(O)c(O)cc21 (stereo unspecified) | 22.1% | -11.4% | 2.91% |  |  |
| C[C@@H]1NCCc2cc(O)c(O)cc21 | 19.2% | -9.5% |  |  |  |
| OCc1ccc(C2=NCCc3cc(O)c(O)cc32)o1 | 13.7% | -10.4% |  |  |  |
